# Experimental data taken from ChEMBL document CHEMBL1145627, “E-ring-modified 7-oxyiminomethyl camptothecins: Synthesis and preliminary in vitro and in vivo biological evaluation” (Bioorg Med Chem Lett, 2008).
# Assays:
# HT-29 [1] = assay: Antiproliferative activity against BCRP overexpressing mitoxantrone-resistant human HT29 cells after 1 hr of drug exposure measured after 72 hrs; format: functional, cell-based
# Summary of the method: (§1)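 Growth inhibition after 1-h drug exposure; IC50 is the concentration giving 50% reduction of cell growth versus untreated controls. Values are means ± SD from at least three experiments.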
# HT-29 [2] = assay: Resistant index, ratio of IC50 for BCRP overexpressing mitoxantrone-resistant human HT29 cells to IC50 for human HT29 cells; format: functional
# Summary of the method: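 Resistance index in HT29/mit, the BCRP-overexpressing subline. IC50 values come from the 1-h exposure growth inhibition assay, as 50% growth reduction versus untreated controls.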
# NCI-H460 [3] = assay: Antiproliferative activity against human H460 cells after 1 hr of drug exposure measured after 72 hrs; format: functional, cell-based; summary of the method: as §1
# HT-29 [4] = assay: Antiproliferative activity against human HT29 cells after 1 hr of drug exposure measured after 72 hrs; format: functional, cell-based; summary of the method: as §1
# Mus musculus [5] = assay: Toxicity in human Panc1 cells xenografted athymic mouse assessed as survival at 400 mg/kg, po administered in q4dx4 schedule; format: organism-based, PANC-1; parameters: route oral; conditions: in vivo
# Summary of the method: (§2)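 Mice carried subcutaneous human tumor xenografts (CoBa, MKN-28 or Panc-1). They were dosed orally on an intermittent q4dx4 schedule, which was also used to set the maximum tolerated dose. Toxicity was scored as lethal toxicity, given as dead/treated mice. Drug-induced % body weight loss was also recorded.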
# Mus musculus [6] = assay: Toxicity in human CoBa cells xenografted athymic mouse assessed as survival at 50 mg/kg, iv administered in q4dx4 schedule; format: organism-based; parameters: dose 50 mg/kg, route intravenous; conditions: in vivo
# [7] = Antitumor activity against human CoBa cells xenografted in athymic mouse assessed as inhibition of tumor volume at 50 mg/kg, iv administered in q4dx4 schedule
# PANC-1 = assay: Antitumor activity against human Panc1 cells xenografted athymic mouse assessed as inhibition of tumor volume at 400 mg/kg, po administered in q4dx4 schedule; format: functional
# Summary of the method: (§3)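 Human tumor xenografts (CoBa colon, MKN-28 gastric, Panc-1 pancreatic) grown subcutaneously in mice. Drug given orally on an intermittent q4dx4 schedule. Read-out is % tumor volume inhibition in treated versus control mice. Complete responses were scored as tumor disappearance lasting at least ten days.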
# Mus musculus [8] = assay: Toxicity in human MKN28 cells xenografted athymic mouse assessed as survival at 8 mg/kg, po administered in q4dx4 schedule; format: organism-based, MKN-28; parameters: dose 8 mg/kg, route oral; conditions: in vivo; summary of the method: as §2
# Mus musculus [9] = assay: Toxicity in human MKN28 cells xenografted athymic mouse assessed as loss of body weight at 16 mg/kg, po administered in q4dx4 schedule; format: organism-based, MKN-28; parameters: dose 16 mg/kg, route oral; conditions: in vivo
# Summary of the method: (§4)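 Oral dosing on an intermittent q4dx4 schedule in mice bearing MKN-28 gastric carcinoma xenografts. Tumor volume inhibition % is relative to controls. Body weight loss % is the loss induced by drug treatment.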
# Mus musculus [10] = assay: Toxicity in human MKN28 cells xenografted athymic mouse assessed as survival at 16 mg/kg, po administered in q4dx4 schedule; format: organism-based, MKN-28; parameters: dose 16 mg/kg, route oral; conditions: in vivo; summary of the method: as §2
# Mus musculus [11] = assay: Toxicity in human MKN28 cells xenografted athymic mouse assessed as loss of body weight at 8 mg/kg, po administered in q4dx4 schedule; format: organism-based, MKN-28; parameters: dose 8 mg/kg, route oral; conditions: in vivo; summary of the method: as §4
# Mus musculus [12] = assay: Toxicity in human MKN28 cells xenografted athymic mouse assessed as survival at 4 mg/kg, po administered in q4dx4 schedule; format: organism-based, MKN-28; parameters: dose 4 mg/kg, route oral; conditions: in vivo; summary of the method: as §2
# MKN-28 [13] = assay: Antitumor activity against human MKN28 cells xenografted athymic mouse assessed as inhibition of tumor volume at 4 mg/kg, po administered in q4dx4 schedule; format: functional; summary of the method: as §3
# Mus musculus [14] = assay: Toxicity in human MKN28 cells xenografted athymic mouse assessed as loss of body weight at 4 mg/kg, po administered in q4dx4 schedule; format: organism-based, MKN-28; parameters: dose 4 mg/kg, route oral; conditions: in vivo; summary of the method: as §4
# MKN-28 [15] = assay: Antitumor activity against human MKN28 cells xenografted athymic mouse assessed as inhibition of tumor volume at 16 mg/kg, po administered in q4dx4 schedule; format: functional; summary of the method: as §3
# MKN-28 [16] = assay: Antitumor activity against human MKN28 cells xenografted athymic mouse assessed as inhibition of tumor volume at 8 mg/kg, po administered in q4dx4 schedule; format: functional; summary of the method: as §3
# NCI-H460 [17] = assay: Antiproliferative activity against human H460 cells after 2 hrs of drug exposure measured after 72 hrs; format: functional, cell-based
# Summary of the method: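 Growth inhibition with IC50 taken after 2-h drug exposure, as the concentration giving 50% reduction of cell growth versus untreated controls.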
smiles,measurement,setting,value
CC[C@@]1(O)C(=O)OCc2c1cc1n(c2=O)Cc2c-1nc1ccccc1c2/C=N/OCc1ccccc1,IC50,HT-29 [1],42 nM
same,Ratio IC50,HT-29 [2],0.75
same,IC50,NCI-H460 [3],30 nM
same,IC50,HT-29 [4],56 nM
CC[C@@]1(O)OC(=O)c2c1cc1n(c2=O)Cc2c-1nc1ccccc1c2/C=N/OC(C)(C)C,Activity,Mus musculus [5],Non-toxic
same,Activity,Mus musculus [6],Non-toxic
same,LCK,[7],1.1
same,LCK,PANC-1,1.6
CCC1(O)CC(=O)OCc2c1cc1n(c2=O)Cc2c-1nc1ccccc1c2/C=N/OCc1ccccc1 (stereo unspecified),Activity,Mus musculus [8],Non-toxic
same,Activity,Mus musculus [9],0%
same,Activity,Mus musculus [10],Non-toxic
same,Activity,Mus musculus [11],6%
same,Activity,Mus musculus [12],Non-toxic
same,IC50,HT-29 [1],350 nM
same,Ratio IC50,HT-29 [2],20
same,LCK,MKN-28 [13],0
same,inhibition in vivo at 4 mg/kg,"MKN-28 [13]; Mus musculus, MKN-28",17%
same,Activity,Mus musculus [14],0%
same,LCK,MKN-28 [15],0.2
same,inhibition in vivo at 16 mg/kg,"MKN-28 [15]; Mus musculus, MKN-28",47%
same,LCK,MKN-28 [16],0.4
same,inhibition in vivo at 8 mg/kg,"MKN-28 [16]; Mus musculus, MKN-28",60%
same,IC50,NCI-H460 [3],15 nM
same,IC50,HT-29 [4],17 nM
CC[C@@]1(O)CC(=O)OCc2c1cc1n(c2=O)Cc2c-1nc1ccccc1c2/C=N/OC(C)(C)C,IC50,NCI-H460 [17],1.8 nM
CC[C@]1(O)CC(=O)OCc2c1cc1n(c2=O)Cc2c-1nc1ccccc1c2/C=N/OC(C)(C)C,IC50,NCI-H460 [17],> 200 nM
